Compounds with a hit are over-represented: about 2.3% of the library has one in this group of screens.
TAAR1 ag = human TAAR1 agonism; Q96RJ0; CHO RD-HGA16 TAAR1, Fluo-8 calcium fluorescence; vehicle wells 0%, saturating PEA agonist 100%; activation, % at 3 µM; 0.99% of 360,000 active; AID 624467;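 active = activation above the mean activation of all test compounds in the run plus 3 SD, cut at about 38% in these data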
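Repeats: no replicates (n 1) | Material: CHO-derived RD-HGA16 cells with stable Gα16 and human TAAR1 | Technique: Kinetic Fluo-8 calcium fluorescence | Schedule: 17-24 h seeding, 75 min 37 °C dye, 30 min RT | Evaluation: % activation from peak over basal fluorescence ratio, DMSO-to-PEA scaled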
OXTR ag = agonists of human oxytocin receptor; CHO-OTR cells, Fluo-8 calcium fluorescence; normalized: DMSO 0%, oxytocin 100%; activation, % at 3 µM; 0.32% of 320,000 active; P30559;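 active = activation above the mean of all tested compounds plus 3 SD, cutoff set per screening run, cut at about 20% in these data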;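 note: peak over basal fluorescence ratio from a 100 s FLIPR kinetic read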
TAAR1 antag = antagonists of human TAAR1. AID 624466. 1.5% of 360,000 active. CHO RD-HGA16 TAAR1, Fluo-8 calcium fluorescence, antagonist. Q96RJ0. inhibition, % at 3 µM;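 active = inhibition above a per-plate cutoff, the mean inhibition of test compounds on that plate plus 3 SD, cut at about 49% in these data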;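 note: 0% = DMSO plus EC80 beta-PEA response and 100% = DMSO alone without agonist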
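System: CHO RD-HGA16 cells bearing hTAAR1. Reagent: EC80 β-phenethylamine stimulus. Schedule: seeding 17-24 h prior, 75-min 37 °C, 30-min RT dye loading. Signal: Fluo-8 intracellular calcium dye fluorescence, real-time kinetic reads. Read-out: % inhibition from peak post-agonist over basal fluorescence ratio. Benchmarks: vehicle wells and EC80 agonist wells. Replicates: n of 1.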
OXTR potentiator = human OXTR potentiation | activation, % at 3 µM | P30559 | 0.061% of 320,000 active | CHO-OTR cells, Fluo-8 calcium fluorescence, potentiator mode; 0% = oxytocin EC15, 100% = EC100;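 active = activation above that plate's cutoff, the mean activation of tested compounds plus 3 SD, cut at about 6.6% in these data, passing the limit was not always enough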;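 note: 100% uses oxytocin at 75 nM as the full agonist control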
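test system = CHO-OTR cells, human receptor | compound = single-point 3.0 µM | schedule = 6 min compound pre-incubation at room temperature, 100 s kinetic read | signal = Fluo-8 no-wash calcium dye fluorescence, excitation 470-495 nm, emission 515-575 nm | repeats = single well per compound, singlicate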
V1R ag counter = counter-screen for oxytocin receptor agonists: human V1a receptor agonists; P37288; CHO-V1R cells, Fluo-8 calcium fluorescence, agonist mode; 0% DMSO, 100% 3 nM vasopressin; activation, % at 3 µM; 0.25% of 320,000 active; AID 2797;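 active = activation above the mean activation of all tested compounds plus 3 SD, per screening run, cut at about 20% in these data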;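 note: signal is peak over basal fluorescence ratio across a 100 second FLIPR read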
Target sequence (P37288 whole entry, looked up): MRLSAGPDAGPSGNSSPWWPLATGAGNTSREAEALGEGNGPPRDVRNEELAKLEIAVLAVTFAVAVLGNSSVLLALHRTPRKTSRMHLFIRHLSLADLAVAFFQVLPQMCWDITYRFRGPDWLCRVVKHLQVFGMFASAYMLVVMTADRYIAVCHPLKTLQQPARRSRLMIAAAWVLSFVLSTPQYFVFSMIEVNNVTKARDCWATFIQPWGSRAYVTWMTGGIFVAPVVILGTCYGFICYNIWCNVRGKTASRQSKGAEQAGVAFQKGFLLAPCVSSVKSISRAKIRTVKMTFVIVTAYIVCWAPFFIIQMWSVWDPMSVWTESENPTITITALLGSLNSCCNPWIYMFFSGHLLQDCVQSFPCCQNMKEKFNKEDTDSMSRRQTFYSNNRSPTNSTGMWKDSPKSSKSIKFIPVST
* marks the source's active call; other numbers are inactive results; · = not tested or not shown.

SMILES	TAAR1 ag	OXTR ag	TAAR1 antag	OXTR potentiator	V1R ag counter
CC1=C(C)CC(C(=O)c2ccccc2)C(C(=O)O)C1 (centres undefined)	3	-1	-9	-1	0
O=C(COc1ccc2ccc(=O)oc2c1)NCCc1c[nH]c2ccc(F)cc12	10	7	36	-14	8
CCCCC(=O)NNC(=S)NC(=O)c1ccc([N+](=O)[O-])cc1	17	1	-2	-5	0
Cc1cc(OCC(=O)OCC(=O)N2c3ccccc3NC(=O)C2(C)C)ccc1Cl	8	8	70*	-12	9
COc1cc(/C=N/n2nnnc2N)ccc1OCC#N	2	0	5	-5	0
Cc1ccc(SCCNC(=S)Nc2cc(C)cc(C)c2)cc1	11	-2	65*	-17	0
c1ccc(CNc2ccccn2)cc1	2	0	5	-10	-1
COc1ccc(S(=O)(=O)Nc2cc(Sc3ncn[nH]3)c(O)c3ccccc23)cc1	43*	·	19	·	·
Cc1ccc(-n2nc3c(c2NC(=O)c2ccco2)CS(=O)C3)c(C)c1 (centres undefined)	1	0	-7	-6	0
CN=C1S/C(=C\c2cccc(Cl)c2Cl)C(=O)N1C	0	-3	-7	-5	-1
COc1ccc(-c2cc(C3CCN(c4cc(Cl)nc(N)n4)CC3)[nH]n2)cc1	43*	18	31	-10	15
N#C/C(=C\c1ccc(-c2ccc(F)cc2)o1)C(=O)Nc1nc(-c2cccs2)cs1	0	-1	-9	-10	0
C=CC[C@@H](CC(=O)N(CCO)Cc1ccccc1)C(=O)N[C@H](COC(=O)[C@@H](CC=C)CC(=O)OC(C)(C)C)Cc1c[nH]c2ccccc12	12	-2	60*	-8	1
Cc1ccc(C(=O)N2CCCCC2)cc1NC1=C(Cl)C(=O)N(Cc2ccccc2)C1=O	4	4	50*	-10	4
O=C(Cc1ccc(F)cc1)Nc1ccc(S(=O)(=O)N2CCCC2)cc1	10	3	6	-1	2
Nc1ncnc(Nc2ccccn2)c1[N+](=O)[O-]	6	0	-14	-14	-1
CCOc1cc(/C=N\NC(=O)OC)ccc1OC(=O)c1ccco1	6	-1	-3	-5	1
COc1cccc(N=Nc2ccc(O)c3ncccc23)c1	18	-2	70*	8	1
COc1cc(CNC(=O)OC2CC3CC2[C@H]2CCCCN2C3=O)cc(OC)c1 (some centres undefined)	1	·	-20	·	·
CC(C)(C)OC(=O)N1CCC(C(=O)Nc2ccc(C(=O)NCCc3ccccc3)cc2)CC1	31	·	44	·	·
Oc1ccc(N2CCN(c3ncnc4sc(-c5ccccc5)cc34)CC2)cc1	-1	·	12	·	·
O=C(Cc1cccs1)N(Cc1cccs1)C1(C(=O)NC2CCCC2)CCCCC1	8	24*	12	-19	28*
CC(C)c1ccc(NC(=O)Nc2nc(C(N)c3ccccc3)cs2)cc1 (centres undefined)	45*	·	10	·	·
CCCOc1ccc(C(=O)OCC(=O)NCCc2ccc(OCC)c(OCC)c2)cc1OC	0	-2	-34	2	0
CN(c1ccccc1)S(=O)(=O)c1cccc(NC(=O)c2ccc3ncsc3c2)c1	9	4	60*	-12	4
SMILES	TAAR1 ag	OXTR ag	TAAR1 antag	OXTR potentiator	V1R ag counter
COc1ccc(CCNCc2ccc(OCc3ccccc3)cc2)cc1	44*	6	-9	-8	8
C=CCSC1=C(C#N)C(c2ccccc2Cl)C(C(=O)c2cccs2)C(O)(C(F)(F)F)N1 (centres undefined)	7	0	56*	-13	2
O=C1CC(c2ccccc2)CC(O)=C1C=Nc1ccc(O)cc1 (centres undefined)	1	0	-1	-20	0
COc1ccc(-c2cc(C(=O)N3CCN(c4ccccc4O)CC3)c3ccccc3n2)cc1	20	3	62*	-8	3
COc1ccccc1-c1cccc(-c2nc(C(=O)Nc3nccs3)cc3c2[C@@H](CCO)N(C(C)=O)C3)c1	20	·	54*	·	·
CCN(CC(=O)NC1CC1)S(=O)(=O)c1ccc(OC)cc1	2	1	-3	-6	0
O=C(Nc1nc(OCC(F)(F)F)cnc1/C=C\c1ccccc1)c1ccsc1	1	·	57*	·	·
CC(C)CC(c1nnnn1C(C)(C)C)N1CCN(C2CCCC2)CC1 (centres undefined)	7	1	5	-2	4
Cn1nc(C(=O)N2CCN(c3cccc(Cl)c3)CC2)c2c1-c1ccccc1S(=O)(=O)C2	11	4	42	-14	8
CC(=O)c1ccc(N2CCN(C(=O)c3cc4c(C)nc5ccccc5c4o3)CC2)cc1	10	4	3	-12	5
CCC1(c2ccccc2)NC(=O)N(CC(=O)Nc2cc(S(=O)(=O)N3CCCCCC3)ccc2OC)C1=O (centres undefined)	15	-1	70*	-15	0
COc1cc(-c2cc(C(=O)Nc3ccc(S(=O)(=O)NCc4ccco4)cc3)c3ccccc3n2)cc(OC)c1OC	22	3	57*	-13	6
COc1ccc(S(=O)(=O)N2CCCCC2)cc1NC(=O)CN(Cc1ccco1)Cc1ccco1	17	2	64*	-13	8
Clc1ccc(Cn2ncc3c(N4CCCCC4)ncnc32)c(Cl)c1	36	0	78*	-12	0
CC(C)(C)c1ccc(C(=O)OC/C(O)=C(\C#N)c2nc3ccccc3s2)cc1	6	1	3	-4	0
C[C@]12C(=O)N(c3ccc(Cl)cc3)C(=O)N1[C@H]1c3ccccc3OC[C@@H]1[C@H]2c1ccccc1	·	2	·	4	2
CSC1=C(C#N)C(c2ccccc2Cl)C(C(=O)c2cccs2)C(O)(C(F)(F)F)N1 (centres undefined)	8	0	51*	-5	2
C=CCNc1nc(-c2sc(NC(=O)C(C)(C)C)nc2C)c(-n2cc(-c3ccccc3)nn2)s1	7	·	61*	·	·
CC1Sc2ccc(S(=O)(=O)N(C)Cc3ccccc3)cc2NC1=O (centres undefined)	7	3	49*	-13	7
C=CCN1C=CC(=C/C=C(/C#N)C(=O)OCC)C=C1	32	29*	21	-8	21*
COc1cccc(NC(=O)N(C)C[C@@H]2Oc3cc(Br)ccc3S(=O)(=O)N([C@@H](C)CO)C[C@H]2C)c1	5	·	4	·	·
CCOC(=O)c1ccc(NC(=S)NCCc2ccccc2)cc1	39*	9	4	-16	11
c1csc(-c2nc3nc4ccccc4nc3n2Cc2ccc3c(c2)OCO3)c1	13	-1	42	-17	0
Cc1ccc(N(C)S(=O)(=O)c2c[nH]c3ccc([N+](=O)[O-])cc23)cc1	3	6	51*	-14	5
COc1ccc(-c2cn3cc(C(F)(F)F)cc(Cl)c3n2)cc1	0	-2	-22	11*	-1

Source: PubChem BioAssay (The Scripps Research Institute Molecular Screening Center)
